PGE2 EP2 inh: EP2 receptor (human) inhibition | P43116 | C6 glioma cells expressing human EP2, cAMP TR-FRET; cells stimulated with saturating PGE2 | inhibition, % at 25 µM | actives 0.52% (n = 260,000) | AID 1422;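 active = percent inhibition above 40 after rounding to a whole number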;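 note: rat C6 glioma host cells with rolipram phosphodiesterase inhibitor present; the protocol text gives 20 µM as final concentration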
NPY2 pot ag: potentiates or activates human NPY-Y2 receptor | P49146 | cells expressing NPY-Y2, potentiator/agonist read-out | activation, % at 3.6 µM | actives 0.45% (n = 220,000); in the data active = activation above about 27%;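 note: cells stimulated with NPY near EC25 plus isoproterenol at EC100; 0% = vehicle plus submaximal agonist and 100% = vehicle plus saturating agonist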
Target sequence (P49146 whole entry, looked up): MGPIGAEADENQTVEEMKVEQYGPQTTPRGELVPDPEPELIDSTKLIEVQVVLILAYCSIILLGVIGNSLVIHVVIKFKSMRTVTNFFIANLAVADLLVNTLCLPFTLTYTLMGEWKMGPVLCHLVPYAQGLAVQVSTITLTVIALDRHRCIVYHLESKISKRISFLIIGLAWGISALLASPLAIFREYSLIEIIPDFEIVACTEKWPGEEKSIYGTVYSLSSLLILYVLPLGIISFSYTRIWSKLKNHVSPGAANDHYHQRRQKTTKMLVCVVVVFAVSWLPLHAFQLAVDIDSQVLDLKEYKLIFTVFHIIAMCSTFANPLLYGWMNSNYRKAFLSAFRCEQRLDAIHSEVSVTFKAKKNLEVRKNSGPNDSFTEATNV
NPY Y2 blocker: antagonists of human neuropeptide Y receptor Y2; P49146; NPY-Y2 expressing cells, antagonist mode; inhibition, % at 2.7 µM; actives 0.99% (n = 140,000); in the data active = inhibition above about 17%;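 note: 0% = vehicle with agonist challenge and 100% = reference antagonist with challenge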
EP2 modulator: EP2 receptor (human) modulation; P43116; EP2-expressing cells, cAMP HTRF FRET, PGE2 co-stimulation; actives 0.83% (n = 260,000); induction, % at 25 µM;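 active = compounds whose cAMP rise, as percent of the full-agonist control response, exceeds 60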;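 note: rat C6 glioma line stably carrying human EP2 under a CMV promoter; the protocol text gives 20 µM as final concentration; 100% = response of wells given 1 µM PGE2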
NPY-Y1 antag: NPY-Y1 (human) receptor antagonism | P25929 | HEK293-CNG Y1 cells, membrane potential fluorescence; NPY at EC95, then isoproterenol | inhibition, % at 3.6 µM | actives 1% (n = 200,000);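 active = inhibition above the campaign mean inhibition of all tested compounds plus 3 SD, cut at about 20% in these data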;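 note: 0% = DMSO wells given NPY plus isoproterenol and 100% = isoproterenol alone without NPY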
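Assay system: HEK293 cells with Y1 receptor plus CNG channel | Probe or stimulus: NPY (25 nM), isoproterenol (1 µM), Ro 20-1724 (25 µM) | Timing: Compound incubation 1 h at room temperature, readout 45 min post-stimulation | Measured by: Membrane-potential fluorescent dye readout | Benchmarks: High control isoproterenol alone, low control NPY with isoproterenol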
NPY1 pot ag: potentiators or agonists of human neuropeptide Y receptor Y1. NPY-Y1 expressing cells, potentiator/agonist activation. activation, % at 3.6 µM. actives 0.37% (n = 220,000). AID 1304; in the data active = activation above about 33%, passing the limit was not always enough;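 note: cells stimulated with NPY at EC10 then isoproterenol at EC100; 0% = low agonist plus stimulus and 100% = saturating agonist plus stimulus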
* hit, by the source's call; · = no result shown; ! = not active in a repeat. This is a sample that favours compounds with a hit; in the whole collection about 2.8% have one here.

SMILES	PGE2 EP2 inh	NPY2 pot ag	NPY Y2 blocker	EP2 modulator	NPY-Y1 antag	NPY1 pot ag
O=C(O)CCc1ccc(-c2ccccc2)n1Cc1ccco1	10.0	-10.9	4.7	-2.4	9.6	9.3
Cc1ccc(-n2nnc3ccccc3c2=O)cc1C	9.2	-12.8	-1.1	12.0	0.8	0.9
c1ccc(Nc2nc(-c3ccncc3)cs2)cc1	9.4	43.7*	-11.1	-8.3	-17.3	57.9*
CC(=O)NC1(c2ccccc2C)CCN(Cc2ccccc2)CC1	·	·	·	-3.3	·	·
COC(=O)C1=CN(C2CC2)C=C(C(=O)OC)C1c1ccc(C(=O)OC)cc1	5.2	-14.1	6.4	61.0*	0.4	-15.4
COc1ccc(-n2c(-c3ccccc3)nc(=S)c3c2CCCC3)cc1	·	9.8	-1.3	40.4	-5.1	1.8
CCc1cccc(CC)c1NC(=O)COC(=O)C1(c2ccc(Cl)cc2)CCCC1	2.3	5.7	18.6*	8.2	40.2*	-26.2
Cc1cccc(C)c1NC(=O)Cn1cc(C(=O)c2cccs2)c2ccccc21	12.6	·	·	-43.5	·	·
CC(=O)OC(C(=O)NCC1CCCO1)c1ccc(F)cc1 (configuration not stated)	3.1	·	·	27.9	·	·
CCSc1nc2ccccc2c(=O)n1CCc1ccc(OC)c(OC)c1	8.1	-4.5	·	30.9	·	19.6
Cc1nnc(NC(=O)C2CCN(c3nc4ccccc4n3C)CC2)s1	2.4	·	·	-35.2	·	·
CCSc1nc2ccccc2c(=O)n1Cc1ccc(F)cc1	7.0	-6.0	·	64.9*	10.3	-11.1
COCC1CCCN(Cc2cn(-c3ccccc3)nc2-c2ccc3c(c2)OCO3)C1 (configuration not stated)	13.1	96.4*	·	11.8	6.4	65.3*
CCCc1nnc(NC(=O)CCCOc2ccccc2)s1	4.2	·	·	0.0	·	·
CCN(Cc1ccccc1)c1ccc(N=Nc2nn(C)c(C)c2[N+](=O)[O-])cc1	6.2	40.7*	-5.2	-1.7	-11.1	58.0*
CN(C)C(=O)C1C2NC(=S)N(c3cccc(Cl)c3)C1(C)Oc1ccc(Cl)cc12 (configuration not stated)	0.1	28.7*	·	-14.6	-9.2	51.5*
CC(CCc1ccccc1)NC(=O)COC(=O)c1ccc(S(C)(=O)=O)c([N+](=O)[O-])c1 (configuration not stated)	14.3	52.2*	·	-97.6	-5.9	66.4*
O=C(Nc1ccccc1N1CCCCC1)c1ccco1	10.8	-3.3	7.3	63.5*	3.3	-19.5
COc1ccc(S(=O)(=O)NC(C)(C)C)cc1-c1nnc2c3ccccc3c(C)nn12	3.7	-27.6	35.6*	10.0	30.3*	-45.7
O=C(O)c1cccc(NC(=S)NC(=O)c2ccc(-c3ccc(Cl)cc3)o2)c1	14.4	-3.4	·	63.8*	3.7	-0.1
Cc1ccnc(NC(=O)CCC2CCCCC2)c1	12.5	-9.7	19.9*	-3.7	23.1*	-8.4
CCOC(=O)c1cnc(SC)nc1Nc1cccc2ccccc12	6.3	4.2	2.9	61.6*	4.3	3.9
Cn1c(-c2ccc(Cl)cc2)cnc1NCc1cc2c(cc1[N+](=O)[O-])OCO2	11.6	47.5*	0.1	-16.9	-7.6	47.4*
COc1cccc(C(O)CN2CCC(O)(c3ccc4c(c3)OCO4)CC2)c1 (configuration not stated)	8.9	·	·	-2.7	·	·
COC(=O)CN1C(c2ccc(Cl)cc2)=Nc2ccc(Cl)cc2C1c1ccccc1 (configuration not stated)	15.5	-5.2	19.0*	21.5	26.8*	-23.5
SMILES	PGE2 EP2 inh	NPY2 pot ag	NPY Y2 blocker	EP2 modulator	NPY-Y1 antag	NPY1 pot ag
COc1ccc(CCNCC(O)COc2cccc(Br)c2)cc1 (configuration not stated)	6.7	63.4*	·	-26.5	-1.1	74.7*
COc1cc(OC)cc(C(=O)N2CCC(C(=O)Nc3ccc(C(F)(F)F)cc3)CC2)c1	4.1	·	·	-7.2	·	·
Cc1nn(-c2ccccc2)c(Cl)c1C(=O)N1CCN(c2ncnc3c2cnn3-c2ccccc2)CC1	40.2*	-3.4	3.2	-42.8	0.8	-13.3
CN1CCc2c1nc1ccccc1c2N=C1CCCN1Cc1ccccc1	10.2	-15.8	21.9*	31.9	22.4*	-45.6
O=c1c(Cl)c(NC2CC2)cnn1C12CC3CC(CC(C3)C1)C2	7.9	·	·	-61.4	·	·
C[n+]1ccccc1/C=C1\Sc2ccccc2N1CCCS(=O)(=O)[O-]	10.5	·	·	17.2	·	·
CCCc1n[nH]c(=S)n1Cc1ccco1	8.7	-10.6	·	19.2	·	5.7
CN(C)c1ccc(-c2nc3n(c2NC(C)(C)C)CCNC3)cc1	9.2	·	·	-67.7	·	·
Nc1c(S(=O)(=O)c2cccs2)c2nc3ccccc3nc2n1/N=C/c1cccc(O)c1	40.9*	23.9	-1.5	-7.1	-9.4	22.9
COc1ccc2nc(Nc3nc(C)c(C(C)=O)s3)sc2c1	11.6	34.2*	-2.8	-21.1	-1.8	40.7*
COc1ccc(N2CCN(c3oc(COc4ccc(Cl)cc4Cl)nc3C#N)CC2)cc1	12.8	-15.9	10.8	-17.6	51.8*	-51.0
O=C(O)c1cc(-c2ccc3cc4c(cc3c2)OCO4)nc2ccccc12	14.3	·	·	34.3	·	·
Cc1nc2ccccc2cc1OCc1ccccc1	·	8.4	7.7	-3.3	-0.9	9.7
O=C(CC1C(=O)NCCN1C(=O)Nc1ccc(C(F)(F)F)cc1)Nc1ccc(F)cc1 (configuration not stated)	5.5	40.8*	·	-99.9	·	69.3*
Cc1ccc2nc(/C(C#N)=C\c3ccc([N+](=O)[O-])o3)[nH]c2c1	64.4*	-1.0	2.8	-39.6	0.3	18.2
C=C(C)CC(Nc1ccco1)c1ccccc1C (configuration not stated)	5.3	·	·	61.2*	·	·
CN(C)CCn1c(C(=O)Nc2ccccc2)cc2ccccc21	10.8	-36.0	19.6*	-10.9	38.1*	-67.0
COc1ccc(NC(=O)CSc2nnc(COc3ccccc3C)n2C)cc1	14.7	·	·	23.5	·	·
Cc1nc2ccc3nc(NC(=O)c4ccc5c(c4)OCCO5)sc3c2s1	51.9*	1.3	0.6	3.9	-2.0	3.9
CCC(=O)Nc1nc(-c2ccc3c(c2)CC(C)N3S(C)(=O)=O)cs1 (configuration not stated)	11.8	-13.4	·	-86.7	-2.9	7.0
CCOC(=O)c1oc2ccccc2c1NC(=O)c1cccc(OC)c1	4.8	-16.5	10.4	62.7*	11.6	-66.3
CCn1c(=O)c(C(=O)NCc2cccnc2)c(O)c2ccccc21	11.2	-6.1	3.0	64.7*	9.0	14.8
COC(=O)C1=NN(c2ccc(C)cc2)C2(S1)SC(C(C)=O)=C(C)N2c1ccccc1 (configuration not stated)	7.5	-0.7	3.0	63.1*	-0.6	-12.9
O=S(=O)(c1ccc(-n2cnnn2)cc1)N1CCN(c2ncccn2)CC1	5.4	·	·	-24.9	·	·
c1ccc(-n2cc(CN3CCCC3)c(-c3ccc4c(c3)OCO4)n2)cc1	14.9	-4.6	·	-19.1	-0.4	-11.1
Cc1nc2cc(NC(=O)Nc3ccc(F)cc3)ccc2o1	4.6	·	·	-89.2	·	·

Compound activity from PubChem.
